ChEMBL document CHEMBL4316658, “Structure and Absolute Configuration of Abietane Diterpenoids from Salvia clinopodioides: Antioxidant, Antiprotozoal, and Antipropulsive Activities” (J Nat Prod, 2019)
Structures can show the parent of a compound that is named as a salt.

Legend:
[1] = Antioxidant activity assessed as DPPH radical scavenging activity measured after 30 mins; format: functional
Procedure, shortened: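 Test compound solution (50 μL) mixed with 150 μL ethanolic DPPH, 100 μM final; 37 °C for 30 min; absorbance at 515 nm. Percent inhibition relative to a 100 μM DPPH ethanol blank.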

Giardia intestinalis = test: Antiparasitic activity against Giardia intestinalis IMSS:0989:1 assessed as inhibition of parasitic growth treated for 48 hrs followed by compound washout and measured after 48 hrs by MTT/PMS dye based colorimetric method; format: functional, organism-based; details: Giardia duodenalis, IMSS:0989:1, 48 h
Procedure, shortened: (§1)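 Axenic log-phase trophozoites in TYI-S-33 medium: E. histolytica HM1-IMSS with 10% heat-inactivated bovine serum (6 × 10^3 cells); G. lamblia IMSS:8909:1 with 10% calf serum and bovine bile (5 × 10^4 cells). Exposed 48 h at 37 °C to 2.5−200 μg/mL in DMSO, then subcultured drug-free 48 h. Counted by hemocytometer, confirmed by MTT/PMS formazan at 570 nm. Duplicates, ≥3 repeats; IC50 by probit regression.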

Entamoeba histolytica = test: Antiparasitic activity against Entamoeba histolytica HM1-IMSS trophozoites assessed as inhibition of parasitic growth treated for 48 hrs followed by compound washout and measured after 48 hrs by MTT/PMS dye based colorimetric method; format: functional, organism-based; details: HM-1:IMSS; procedure, shortened: as §1
Brain [2] = test: Antioxidant activity in Wistar rat brain homogenate assessed as inhibition of […] lipid peroxidation by measuring reduction in TBARS level preincubated for 30 mins followed by […] and measured after 1 hr; format: functional, tissue-based
Procedure, shortened: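 Adult male Wistar rat whole brain homogenized 1/10 (w/v) in PBS pH 7.4. Spun 10 min at 800 rcf; supernatant set to 2.666 mg protein/mL. Supernatant with EDTA and compound in DMSO preincubated 30 min at 37 °C. FeSO4 added (10 μM final), then 1 h at 37 °C. TBA/TCA reagent added, heated 80 °C 30 min, A540 read. Calibrated against TMP standard curve; IC50 by linear regression.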

Rattus norvegicus = test: Antidiarrheal activity in po dosed Sprague-Dawley rat assessed as inhibition of charcoal-gum acacia-induced hyperperistalsis by measuring reduction in distance travelled by charcoal from pylorus to cecum pretreated for 20 mins followed by charcoal meal stimulation and measured after 30 mins; format: functional; details: read-out: ID50 (the source's name)
Brain [3] = test: Potency index, ratio of BHT IC50 to test compound IC50 for antioxidant activity in Wistar rat brain homogenate assessed as inhibition of FeCl2-induced lipid peroxidation; format: functional, tissue-based
Brain [4] = test: Potency index, ratio of quercetin IC50 to test compound IC50 for antioxidant activity in Wistar rat brain homogenate assessed as inhibition of FeCl2-induced lipid peroxidation; format: functional, tissue-based
[5] = Rattus norvegicus, Wistar, Brain, read-out: IC50

SMILES | IC50 [1] | IC50 (Brain [2]; [5]) [µM] | IC50 (Giardia intestinalis) [µM] | IC50 (Entamoeba histolytica) [µM] | ED50 (Rattus norvegicus) [µmol/kg] | other results
CN(C)C(=O)C(CCN1CCC(O)(c2ccc(Cl)cc2)CC1)(c1ccccc1)c1ccccc1 [LOPERAMIDE HYDROCHLORIDE] |  |  |  |  | 0.2 | 
Cc1cc(C(C)(C)C)c(O)c(C(C)(C)C)c1 [BUTYLATED HYDROXYTOLUENE] |  | 1.2 |  |  |  | 
CC[C@H]1CN2CCc3cc(OC)c(OC)cc3[C@@H]2C[C@@H]1C[C@H]1NCCc2cc(OC)c(OC)cc21 [EMETINE] |  |  | 0.8 |  |  | 
O=c1c(O)c(-c2ccc(O)c(O)c2)oc2cc(O)cc(O)c12 [QUERCETIN] |  |  |  |  | 1.1 | IC50 ([1]; read-out: IC50): 10.9 µM
CC(C)c1cc2c(c(O)c1O)[C@]13CCC[C@](C)(COC1=O)[C@@H]3CC2 |  | 2.7 | 49 | 31.3 | 5.5 | IC50 ([1]; read-out: IC50): 29.9 µM; Ratio IC50 (Brain [3]): 2; Ratio IC50 (Brain [4]): 2
Cc1c(C)c2c(c(C)c1O)CC[C@@](C)(CCC[C@H](C)CCC[C@H](C)CCCC(C)C)O2 [ALPHA-TOCOPHEROL] |  |  |  |  |  | IC50 ([1]; read-out: IC50): 31.7 µM
Cc1ncc([N+](=O)[O-])n1CCO [METRONIDAZOLE] |  |  | 1.2 | 0.2 |  | 
COC(=O)[C@]12CCC[C@](C)(C=O)[C@@H]1CCc1cc(C(C)C)c(OC)c(O)c12 | Not Active | 19.2 | 61.8 | 48.5 |  | 

Second part, led by results:

IC50 [1] | IC50 (Brain [2]; [5]) [µM] | SMILES | IC50 (Giardia intestinalis) [µM] | IC50 (Entamoeba histolytica) [µM] | ED50 (Rattus norvegicus) [µmol/kg] | other results
Not Active |  | COc1c(C(C)C)cc2c(c1O)[C@]13CCC[C@](C)([C@H](O)OC1=O)[C@@H]3CC2 | 67.1 | 43 | 2.2 | IC50 (Brain [2]): Not Active
Not Active |  | COc1c(C(C)C)cc2c(c1OC(C)=O)[C@]13CCC[C@](C)([C@H](OC(C)=O)OC1=O)[C@@H]3CC2 |  |  |  | IC50 (Brain [2]): Not Active
Not Active | 40.9 | COc1c(C(C)C)cc2c(c1O)C[C@]13CCC[C@](C)(C(=O)O1)[C@@H]3CC2 |  |  |  | 
Not Active |  | CC(=O)Oc1c(C(C)C)cc2c(c1OC(C)=O)[C@]13CCC[C@](C)([C@H](OC(C)=O)OC1=O)[C@@H]3CC2 | 47.7 | 39.5 | 2.7 | IC50 (Brain [2]): Not Active
Not Active |  | COc1c(C(C)C)cc2c(c1O)[C@]13CCC[C@](C)([C@H](OC(C)=O)OC1=O)[C@@H]3CC2 | 46.4 | 34.9 |  | IC50 (Brain [2]): Not Active
 | 5.9 | CC(C)c1cc2c(c(O)c1O)[C@]13CCC[C@](C)([C@H](O)OC1=O)[C@@H]3CC2 | 63 | 37.8 | 4.1 | IC50 ([1]; read-out: IC50): 24.8 µM; Ratio IC50 (Brain [3]): 5; Ratio IC50 (Brain [4]): 4
